Holding throughout (format): functional
Assay [1] concerns Athelia rolfsii. The assay can be described thus: Antifungal activity against Athelia rolfsii assessed as growth inhibition by poisoned food technique. The following applies: Agroathelia rolfsii; read-out: ED50 (the source's name). Put shortly: (§1)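 ED50 from poisoned-food growth inhibition on PDA at 250, 125 and 62.5 μg/mL in medium, with an acetone control. Plates were inoculated with a 5 mm mycelial disc, incubated at 28 °C, and colony diameter was measured in quadruplicate. Percent inhibition was corrected by Abbott's formula, using a correction factor from the 9 cm dish diameter, and ED50 (μg/mL) was derived by probit analysis.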

Assay [2] concerns Fusarium udum. The experiment in a line: Antifungal activity against Fusarium udum assessed as growth inhibition at 62.5 ug/ml by poisoned food technique. Put shortly:
(§2)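 Poisoned-food assay on PDA. Test material was diluted in acetone and mixed into molten medium at final 250, 125 or 62.5 μg/mL, with 1 mL acetone as control. Plates received a 5 mm mycelial disc from the front of a 2-week-old colony and were incubated at 28 °C until control growth was nearly complete. Colony diameter was measured, giving %I = (C−T)/C×100. Mean ± SD of four replicates.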

Assay [3] deals with Macrophomina phaseolina. The experiment in a line: Antifungal activity against Rhizoctonia bataticola assessed as growth inhibition at 125 ug/ml by poisoned food technique. Summed up: as §2
Assay [4] relates to Pythium aphanidermatum. The experiment in a line: Antifungal activity against Pythium aphanidermatum assessed as growth inhibition at 62.5 ug/ml by poisoned food technique. Put shortly:
as §2

In assay [5] the test system is Globisporangium debaryanum. The assay can be described thus: Antifungal activity against Pythium debaryanum assessed as growth inhibition by poisoned food technique. Conditions: read-out: ED50 (the source's name). Put shortly:
as §1

The subject of assay [6] is Rhizoctonia solani. The experiment in a line: Antifungal activity against Rhizoctonia solani assessed as growth inhibition at 125 ug/ml by poisoned food technique. Put shortly: as §2
Assay [7] concerns Macrophomina phaseolina. The assay can be described thus: Antifungal activity against Rhizoctonia bataticola assessed as growth inhibition by poisoned food technique. Conditions: read-out: ED50 (the source's name). Put shortly: as §1
The subject of assay [8] is Fusarium udum. The assay can be described thus: Antifungal activity against Fusarium udum assessed as growth inhibition at 250 ug/ml by poisoned food technique. Summed up: as §2
The subject of assay [9] is Macrophomina phaseolina. The experiment in a line: Antifungal activity against Rhizoctonia bataticola assessed as growth inhibition at 250 ug/ml by poisoned food technique. Summed up:
as §2

Assay [10] deals with Rhizoctonia solani. The experiment in a line: Antifungal activity against Rhizoctonia solani assessed as growth inhibition by poisoned food technique. The following applies: read-out: ED50 (the source's name). Put shortly:
as §1

In assay [11] the test system is Pythium aphanidermatum. The experiment in a line: Antifungal activity against Pythium aphanidermatum assessed as growth inhibition by poisoned food technique. The following applies: read-out: ED50 (the source's name). Summed up:
as §1

Assay [12] concerns Rhizoctonia solani. The experiment in a line: Antifungal activity against Rhizoctonia solani assessed as growth inhibition at 62.5 ug/ml by poisoned food technique. Put shortly: as §2
Assay [13] deals with Pythium aphanidermatum. The assay can be described thus: Antifungal activity against Pythium aphanidermatum assessed as growth inhibition at 250 ug/ml by poisoned food technique. Summed up: as §2
Assay [14] deals with Fusarium udum. The experiment in a line: Antifungal activity against Fusarium udum assessed as growth inhibition by poisoned food technique. Conditions: read-out: ED50 (the source's name). Put shortly: as §1
Assay [15] deals with Globisporangium debaryanum. The assay can be described thus: Antifungal activity against Pythium debaryanum assessed as growth inhibition at 62.5 ug/ml by poisoned food technique. Put shortly: as §2
Assay [16] relates to Rhizoctonia solani. The assay can be described thus: Antifungal activity against Rhizoctonia solani assessed as growth inhibition at 250 ug/ml by poisoned food technique. Summed up:
as §2

Assay [17] relates to Globisporangium debaryanum. The experiment in a line: Antifungal activity against Pythium debaryanum assessed as growth inhibition at 125 ug/ml by poisoned food technique. Put shortly: as §2
For assay [18], the system named is Fusarium udum. The assay can be described thus: Antifungal activity against Fusarium udum assessed as growth inhibition at 125 ug/ml by poisoned food technique. Put shortly: as §2
Assay [19] concerns Athelia rolfsii. The experiment in a line: Antifungal activity against Athelia rolfsii assessed as growth inhibition at 250 ug/ml by poisoned food technique. Conditions: Agroathelia rolfsii. Summed up:
as §2

The subject of assay [20] is Athelia rolfsii. The assay can be described thus: Antifungal activity against Athelia rolfsii assessed as growth inhibition at 125 ug/ml by poisoned food technique. Conditions: Agroathelia rolfsii. Put shortly:
as §2

The test system of assay [21] is Macrophomina phaseolina. The experiment in a line: Antifungal activity against Rhizoctonia bataticola assessed as growth inhibition at 62.5 ug/ml by poisoned food technique. Put shortly:
as §2

Assay [22] deals with Globisporangium debaryanum. The assay can be described thus: Antifungal activity against Pythium debaryanum assessed as growth inhibition at 250 ug/ml by poisoned food technique. Summed up: as §2
Assay [23] deals with Athelia rolfsii. The assay can be described thus: Antifungal activity against Athelia rolfsii assessed as growth inhibition at 62.5 ug/ml by poisoned food technique. Conditions: Agroathelia rolfsii. Summed up: as §2
Assay [24] has as its system Pythium aphanidermatum. The assay can be described thus: Antifungal activity against Pythium aphanidermatum assessed as growth inhibition at 125 ug/ml by poisoned food technique. Put shortly: as §2

In brackets after ≈: the same amount, converted by molar mass.

One may read the inhibition as the share of the control response that was lost under treatment. As to `COc1cc(C)c2c(=O)c3c(O)cc(OC)cc3oc2c1` [LICHEXANTHONE], the EC50 was found to be 273 µg/mL (≈ 955 µM) with Athelia rolfsii [1]; 149 µg/mL (≈ 520 µM) in assay [5]; 134 µg/mL (≈ 467 µM) with Macrophomina phaseolina [7]; 202 µg/mL (≈ 707 µM) in the assay on Rhizoctonia solani [10]; 174 µg/mL (≈ 608 µM) with Pythium aphanidermatum [11]; 151 µg/mL (≈ 528 µM) in the assay with Fusarium udum [14]. The inhibition at 62.5 µg/mL in the assay on Fusarium udum [2] was determined as 20.3%; in the assay on Pythium aphanidermatum [4], 13%; in the assay on Rhizoctonia solani [12], 19.6%; in [15], 9.03%; in the assay with Macrophomina phaseolina [21] it was 11.4%; in the assay with Athelia rolfsii [23], 16.7%. For the same compound, the inhibition at 125 µg/mL in the assay on Macrophomina phaseolina [3] was 30.3%; in the assay with Rhizoctonia solani [6], 29.4%; in assay [17], 28.4%; in the assay with Fusarium udum [18] it was 24.5%; in the assay on Athelia rolfsii [20] it was 23.2%; in the assay on Pythium aphanidermatum [24], 23.4%. The inhibition at 250 µg/mL was determined as 53.3% in the assay with Fusarium udum [8]; 50% with Macrophomina phaseolina [9]; 42.7% with Pythium aphanidermatum [13]; 41% in the assay on Rhizoctonia solani [16]; 37.3% in the assay with Athelia rolfsii [19]; 42% in assay [22].

In the case of `CCOC(=O)c1c(C)cc(O)c(C=O)c1O` [ETHYL HEMATOMMATE], the EC50 with Athelia rolfsii [1] amounted to 99 µg/mL (≈ 441 µM); in assay [5], 128 µg/mL (≈ 573 µM); with Macrophomina phaseolina [7] it was 117 µg/mL (≈ 523 µM); with Rhizoctonia solani [10], 125 µg/mL (≈ 557 µM); in the assay on Pythium aphanidermatum [11] it was 133 µg/mL (≈ 592 µM); in the assay on Fusarium udum [14], 250 µg/mL (≈ 1120 µM). The inhibition at 62.5 µg/mL with Fusarium udum [2] was found to be 6.4%; in the assay with Pythium aphanidermatum [4], 13.1%; with Rhizoctonia solani [12], 15.3%; in assay [15], 15.1%; in the assay with Macrophomina phaseolina [21] it was 27.4%; in the assay on Athelia rolfsii [23], 28.4%. The inhibition at 125 µg/mL with Macrophomina phaseolina [3] is 42.8%; in the assay with Rhizoctonia solani [6], 33.5%; in assay [17] it was 26.3%; in the assay with Fusarium udum [18] it was 13.5%; in the assay with Athelia rolfsii [20], 47.5%; with Pythium aphanidermatum [24], 32.6%. For the same compound, the inhibition at 250 µg/mL with Fusarium udum [8] is 27.4%; in the assay on Macrophomina phaseolina [9], 53.4%; with Pythium aphanidermatum [13] it was 50.4%; in the assay on Rhizoctonia solani [16] it was 55.5%; in the assay on Athelia rolfsii [19], 61%; in assay [22] it was 56.5%.

Turning to `CCOC(=O)c1c(C)cc(O)cc1O` [ORSELLINIC ACID, ETHYL ESTER], the EC50 in the assay on Athelia rolfsii [1] amounted to 82.7 µg/mL (≈ 421 µM); in assay [5] it was 72.5 µg/mL (≈ 370 µM); with Macrophomina phaseolina [7], 114 µg/mL (≈ 580 µM); in the assay with Rhizoctonia solani [10], 58.3 µg/mL (≈ 297 µM); in the assay on Pythium aphanidermatum [11], 86.9 µg/mL (≈ 443 µM); in the assay with Fusarium udum [14], 98.2 µg/mL (≈ 501 µM). Besides, the inhibition at 62.5 µg/mL in the assay on Fusarium udum [2] amounted to 17.3%; with Pythium aphanidermatum [4], 18.5%; in the assay with Rhizoctonia solani [12], 44.4%; in assay [15] it was 28.3%; in the assay on Macrophomina phaseolina [21] it was 16.4%; with Athelia rolfsii [23], 28.3%. In addition, the inhibition at 125 µg/mL was 28% in the assay with Macrophomina phaseolina [3]; 68.1% with Rhizoctonia solani [6]; 61.2% in assay [17]; 32.5% with Fusarium udum [18]; 50.5% in the assay on Athelia rolfsii [20]; 50.4% with Pythium aphanidermatum [24]. Further, the inhibition at 250 µg/mL with Fusarium udum [8] is 79.4%; in the assay with Macrophomina phaseolina [9], 67.2%; in the assay with Pythium aphanidermatum [13], 83.3%; in the assay with Rhizoctonia solani [16] it was 90.4%; in the assay on Athelia rolfsii [19], 78%; in assay [22], 91.4%.

For the origin of these results see ChEMBL document CHEMBL3046428, “Isolation, characterization and antifungal activity of major constituents of the Himalayan lichen Parmelia reticulata Tayl” (2011).
